Experimental data from ChEMBL document CHEMBL1142953, “Calcitonin gene-related peptide analogues with aza and indolizidinone amino acid residues reveal conformational requirements for antagonist activity at the human calcitonin gene-related peptide 1 receptor” (J Med Chem, 2007).
Calls of active or inactive are those of the source. The rule behind the calls is not given here. Where a SMILES comes first, the peptide text is derived from it.

What was measured:
Assay type in all cases: functional, cell-based
[1] = molecular target: Calcitonin gene-related peptide type 1 receptor (Homo sapiens) (UniProt Q16602); assay: Partial agonist activity at human CGRP1 expressed in HEK293 cells assessed by measuring cAMP production upto 1 uM
Calcitonin gene-related peptide type 1 receptor (Homo sapiens), sequence (Q16602 whole entry): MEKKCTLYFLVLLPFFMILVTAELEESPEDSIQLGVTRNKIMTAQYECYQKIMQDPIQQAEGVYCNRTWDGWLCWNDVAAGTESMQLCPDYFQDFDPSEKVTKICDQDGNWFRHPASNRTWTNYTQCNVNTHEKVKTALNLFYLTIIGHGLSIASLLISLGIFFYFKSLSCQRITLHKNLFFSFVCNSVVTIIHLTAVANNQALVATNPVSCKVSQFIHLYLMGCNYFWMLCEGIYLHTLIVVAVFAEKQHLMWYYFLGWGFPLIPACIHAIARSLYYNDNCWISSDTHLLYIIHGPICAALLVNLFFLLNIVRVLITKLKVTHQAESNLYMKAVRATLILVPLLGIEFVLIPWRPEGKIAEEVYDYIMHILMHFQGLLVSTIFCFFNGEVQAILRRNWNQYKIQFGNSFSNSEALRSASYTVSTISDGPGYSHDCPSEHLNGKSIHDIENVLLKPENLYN
How it was run: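 HEK293 cells stably expressing CRLR were exposed to CGRP27-37 analogues up to 1 µM without α-CGRP. cAMP production was measured with a fluorescence-based kit as the read-out.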

[2] = molecular target: Calcitonin gene-related peptide type 1 receptor (Homo sapiens) (UniProt Q16602); assay: Antagonist activity against human CGRP1 expressed in HEK293 cells assessed as inhibition of human alpha-CGRP-promoted cAMP production upto 100 uM
How it was run: (§1)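 HEK293 cells stably expressing CRLR, seeded at 5000 cells/well. Cells preincubated with peptide analogues for 15 min at 37 °C, then stimulated with 0.5 nM α-CGRP for 15 min at 37 °C. cAMP measured with a fluorescence-based kit. Peptides tested up to 100 µM. At least three independent experiments in triplicate, analysed by nonlinear curve fitting; mean ± SEM.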

[3] = molecular target: Calcitonin gene-related peptide type 1 receptor (Homo sapiens, UniProt O60894+Q16602); assay: (§2) Antagonist activity against human CGRP1 expressed in HEK293 cells assessed as inhibition of human alpha-CGRP-promoted cAMP production; how it was run: as §1
Calcitonin gene-related peptide type 1 receptor, sequence (Q16602 whole entry, one chain of several): as the sequence (Q16602 whole entry) above

[4] = molecular target: Calcitonin gene-related peptide type 1 receptor (Homo sapiens) (UniProt Q16602); assay: as §2; parameters: concentration or dose not given beside the values; conditions: concentration not given here; how it was run: as §1

| Compound | Activity [1] | Activity [2] | IC50 [3] | inhibition [4] |
| --- | --- | --- | --- | --- |
| CC(C)[C@H](NC(=O)[C@H](CC(=O)O)NC(=O)[C@@H](NC(=O)[C@@H]1CCCN1C(=O)[C@@H](NC(=O)[C@@H](N)Cc1ccccc1)C(C)C)[C@@H](C)O)C(=O)NCC(=O)N[C@H]1C[C@H]2CCC[C@@H](C(=O)N[C@@H](C)C(=O)N[C@@H](Cc3ccccc3)C(N)=O)N2C1=O | inactive | inactive | – | – |
| CC(C)[C@H](NC(=O)[C@H](CC(=O)O)NC(=O)[C@@H](NC(=O)[C@@H]1CCCN1C(=O)[C@@H](NC(=O)[C@@H](N)Cc1ccccc1)C(C)C)[C@@H](C)O)C(=O)N[C@H]1C[C@H]2CCC[C@@H](C(=O)N[C@@H](Cc3ccccc3)C(=O)N[C@@H](C)C(=O)N[C@@H](Cc3ccccc3)C(N)=O)N2C1=O | inactive | inactive | – | – |
| CC(C)[C@H](NC(=O)[C@@H](N)Cc1ccccc1)C(=O)N1CCC[C@H]1C(=O)N[C@H](C(=O)N[C@H]1C[C@H]2CCC[C@@H](C(=O)NCC(=O)N3CCC[C@H]3C(=O)N[C@@H](Cc3ccccc3)C(=O)N[C@@H](C)C(=O)N[C@@H](Cc3ccccc3)C(N)=O)N2C1=O)[C@H](C)O | inactive | inactive | – | – |
| CC(C)[C@H](NC(=O)[C@H](CC(=O)O)NC(=O)[C@@H](NC(=O)[C@@H]1CCCN1C(=O)[C@@H](NC(=O)N(N)Cc1ccccc1)C(C)C)[C@@H](C)O)C(=O)NCC(=O)N1CCC[C@H]1C(=O)N[C@@H](Cc1ccccc1)C(=O)N[C@@H](C)C(=O)N[C@@H](Cc1ccccc1)C(N)=O | inactive | – | 589 nM | 69% |
| CC(C)[C@H](NC(=O)[C@H](CC(=O)O)NC(=O)[C@@H](NC(=O)[C@@H]1CCCN1)[C@@H](C)O)C(=O)NCC(=O)N1CCCN1C(=O)N[C@@H](Cc1ccccc1)C(=O)N[C@@H](C)C(=O)N[C@@H](Cc1ccccc1)C(N)=O (HELM PEPTIDE1{P.T.D.V.G.[O=C(N1CCCN1[*:1])[*:2]].F.A.F.[am]}$$$$V2.0) | – | – | 4470 nM | 68% |
| CC(C)[C@H](NC(=O)[C@H](CC(=O)O)NC(=O)[C@@H](NC(=O)C1CCCN1C(=O)[C@@H](NC(=O)[C@@H](N)Cc1ccccc1)C(C)C)[C@@H](C)O)C(=O)NCC(=O)N[C@H]1C[C@H]2C[C@@H](c3ccccc3)C[C@@H](C(=O)N[C@@H](C)C(=O)N[C@@H](Cc3ccccc3)C(N)=O)N2C1=O (stereo partly drawn) | inactive | inactive | – | – |
| CC(C)[C@H](NC(=O)[C@H](CC(=O)O)NC(=O)[C@@H](NC(=O)[C@@H]1CCCN1C(=O)[C@@H](NC(=O)[C@@H](N)Cc1ccccc1)C(C)C)[C@@H](C)O)C(=O)NCC(=O)N1CCC[C@H]1C(=O)N[C@@H](Cc1ccccc1)C(=O)NN(C)C(=O)N[C@@H](Cc1ccccc1)C(N)=O | – | – | 3550 nM | – |
| C[C@H](NC(=O)[C@H](Cc1ccccc1)NC(=O)[C@@H]1CCCN1C(=O)CNC(=O)[C@@H]1CC[C@@H]2CC[C@H](NC(=O)[C@@H](NC(=O)[C@@H]3CCCN3)[C@H](C)O)C(=O)N21)C(=O)N[C@@H](Cc1ccccc1)C(N)=O | – | inactive | – | – |
| CC(C)[C@H](NC(=O)[C@H](CC(=O)O)NC(=O)[C@@H](NC(=O)[C@@H]1CCCN1C(=O)[C@@H](NC(=O)[C@@H](N)Cc1ccccc1)C(C)C)[C@@H](C)O)C(=O)NCC(=O)N1CCC[C@@H]1C(=O)N[C@@H](Cc1ccccc1)C(=O)N[C@H]1C[C@H]2C[C@@H](c3ccccc3)C[C@@H](C(N)=O)N2C1=O | inactive | inactive | – | – |
| CC(C)[C@H](NC(=O)[C@H](CC(=O)O)NC(=O)[C@@H](NC(=O)[C@@H]1CCCN1C(=O)[C@@H](NC(=O)[C@H](N)Cc1ccccc1)C(C)C)[C@@H](C)O)C(=O)NNC(=O)N1CCC[C@H]1C(=O)N[C@@H](Cc1ccccc1)C(=O)N[C@@H](C)C(=O)N[C@@H](Cc1ccccc1)C(N)=O | inactive | – | – | 70% |
| CC(C)[C@H](NC(=O)N(CC(=O)O)NC(=O)[C@@H](NC(=O)[C@@H]1CCCN1)[C@@H](C)O)C(=O)NCC(=O)N1CCC[C@H]1C(=O)N[C@@H](Cc1ccccc1)C(=O)N[C@@H](C)C(=O)N[C@@H](Cc1ccccc1)C(N)=O (HELM PEPTIDE1{P.T.[O=C(O)CN(N[*:1])C(=O)[*:2]].V.G.P.F.A.F.[am]}$$$$V2.0) | – | inactive | – | – |
| CC(C)[C@H](NC(=O)[C@H](CC(=O)O)NC(=O)[C@@H](NC(=O)[C@@H]1CCCN1)[C@@H](C)O)C(=O)NCC(=O)N1CCC[C@H]1C(=O)N[C@@H](Cc1ccccc1)C(=O)NN(C)C(=O)N[C@@H](Cc1ccccc1)C(N)=O (HELM PEPTIDE1{P.T.D.V.G.P.F.[CN(N[*:1])C(=O)[*:2]].F.[am]}$$$$V2.0) | – | inactive | – | – |
| CC(C)[C@H](NC(=O)[C@H](CC(=O)O)NC(=O)[C@@H](NC(=O)[C@@H]1CCCN1C(=O)[C@@H](NC(=O)[C@@H](N)Cc1ccccc1)C(C)C)[C@@H](C)O)C(=O)N[C@H]1CC[C@H]2CC[C@@H](C(=O)N[C@@H](Cc3ccccc3)C(=O)N[C@@H](C)C(=O)N[C@@H](Cc3ccccc3)C(N)=O)N2C1=O | inactive | – | 107 nM | 70% |
| CC(C)[C@H](NC(=O)[C@H](CC(=O)O)NC(=O)[C@@H](NC(=O)[C@@H]1CCCN1C(=O)[C@@H](NC(=O)[C@H](N)Cc1ccccc1)C(C)C)[C@@H](C)O)C(=O)NCC(=O)N1CCC[C@H]1C(=O)N[C@@H](Cc1ccccc1)C(=O)NN(C)C(=O)N[C@@H](Cc1ccccc1)C(N)=O | inactive | – | – | 51% |
| CC(C)[C@H](NC(=O)[C@H](CC(=O)O)NC(=O)[C@@H](NC(=O)[C@@H]1CCCN1)[C@@H](C)O)C(=O)NNC(=O)N1CCC[C@H]1C(=O)N[C@@H](Cc1ccccc1)C(=O)N[C@@H](C)C(=O)N[C@@H](Cc1ccccc1)C(N)=O (HELM PEPTIDE1{P.T.D.V.[O=C(NN[*:1])[*:2]].P.F.A.F.[am]}$$$$V2.0) | – | inactive | – | – |
| CC(C)[C@H](NC(=O)[C@H](CC(=O)O)NC(=O)[C@@H](NC(=O)[C@@H]1CCCN1C(=O)[C@@H](NC(=O)[C@@H](N)Cc1ccccc1)C(C)C)[C@@H](C)O)C(=O)NCC(=O)N1CCC[C@H]1C(=O)N[C@@H](Cc1ccccc1)C(=O)N[C@@H](C)C(=O)N[C@@H](Cc1ccccc1)C(N)=O | inactive | – | – | 68% |
| CC(C)[C@H](NC(=O)[C@H](CC(=O)O)NC(=O)[C@@H](NC(=O)C1CCCN1)[C@@H](C)O)C(=O)NCC(=O)N[C@H]1C[C@H]2C[C@@H](c3ccccc3)C[C@@H](C(=O)N[C@@H](C)C(=O)N[C@@H](Cc3ccccc3)C(N)=O)N2C1=O (stereo partly drawn) | – | inactive | – | – |
| CC(C)[C@H](NC(=O)[C@H](CC(=O)O)NC(=O)[C@@H](NC(=O)[C@@H]1CCCN1C(=O)[C@@H](NC(=O)[C@H](N)Cc1ccccc1)C(C)C)[C@@H](C)O)C(=O)NCC(=O)N1CCC[C@H]1C(=O)NN(Cc1ccccc1)C(=O)N[C@@H](C)C(=O)N[C@@H](Cc1ccccc1)C(N)=O | inactive | – | – | 69% |
| CC(C)[C@H](NC(=O)[C@H](CC(=O)O)NC(=O)[C@@H](NC(=O)[C@@H]1CCCN1)[C@@H](C)O)C(=O)NCC(=O)N[C@H]1C[C@H]2CCC[C@@H](C(=O)N[C@@H](C)C(=O)N[C@@H](Cc3ccccc3)C(N)=O)N2C1=O | – | inactive | – | – |
| CC(C)[C@H](NC(=O)[C@@H](N)Cc1ccccc1)C(=O)N1CCC[C@@H]1C(=O)N[C@H](C(=O)N[C@@H](CC(=O)O)C(=O)N[C@H]1C[C@H]2CCC[C@@H](C(=O)N3CCC[C@H]3C(=O)N[C@@H](Cc3ccccc3)C(=O)N[C@@H](C)C(=O)N[C@@H](Cc3ccccc3)C(N)=O)N2C1=O)[C@H](C)O | inactive | inactive | – | – |
| CC(C)[C@H](NC(=O)[C@H](CC(=O)O)NC(=O)[C@@H](NC(=O)[C@@H]1CCCN1C(=O)[C@@H](NC(=O)[C@@H](N)Cc1ccccc1)C(C)C)[C@@H](C)O)C(=O)NNC(=O)N1CCC[C@H]1C(=O)N[C@@H](Cc1ccccc1)C(=O)N[C@@H](C)C(=O)N[C@@H](Cc1ccccc1)C(N)=O | – | – | 67.6 nM | – |
| CC(C)[C@H](NC(=O)[C@H](CC(=O)O)NC(=O)[C@@H](NC(=O)[C@@H]1CCCN1)[C@@H](C)O)C(=O)NCC(=O)N1CCC[C@H]1C(=O)NN(Cc1ccccc1)C(=O)N[C@@H](C)C(=O)N[C@@H](Cc1ccccc1)C(N)=O (HELM PEPTIDE1{P.T.D.V.G.P.[O=C(N(Cc1ccccc1)N[*:1])[*:2]].A.F.[am]}$$$$V2.0) | – | inactive | – | – |
| CC(C)[C@H](NC(=O)[C@H](CC(=O)O)NC(=O)[C@@H](NC(=O)[C@@H]1CCCN1C(=O)[C@@H](NC(=O)[C@@H](N)Cc1ccccc1)C(C)C)[C@@H](C)O)C(=O)NCC(=O)N[C@H]1CC[C@H]2CC[C@@H](C(=O)N[C@@H](C)C(=O)N[C@@H](Cc3ccccc3)C(N)=O)N2C1=O | inactive | inactive | – | – |
| CC(C)[C@H](NC(=O)[C@H](CC(=O)O)NC(=O)[C@@H](NC(=O)[C@@H]1CCCN1)[C@@H](C)O)C(=O)NCC(=O)N1CCCC1C(=O)N[C@@H](Cc1ccccc1)C(=O)N[C@H]1C[C@H]2C[C@@H](c3ccccc3)C[C@@H](C(N)=O)N2C1=O (stereo partly drawn) (HELM PEPTIDE1{P.T.D.V.G.[O=C(C1CCCN1[*:1])[*:2]].F.[NC(=O)[C@@H]1C[C@H](c2ccccc2)C[C@@H]2C[C@H](N[*:1])C(=O)N21]}$$$$V2.0) | – | inactive | – | – |
| H-PTDVGPFAF-NH2 | – | – | 776 nM | 81% |
| CC(C)[C@H](NC(=O)[C@H](CC(=O)O)NC(=O)[C@@H](NC(=O)[C@@H]1CCCN1C(=O)[C@@H](NC(=O)[C@@H](N)Cc1ccccc1)C(C)C)[C@@H](C)O)C(=O)NCC(=O)N1CCC[C@H]1C(=O)NN(Cc1ccccc1)C(=O)N[C@@H](C)C(=O)N[C@@H](Cc1ccccc1)C(N)=O | – | – | 5750 nM | – |
